Results from ChEMBL document CHEMBL1121408, “Cyclophosphamide potentiation and aldehyde oxidase inhibition by phosphorylated aldehydes and acetals” (J Med Chem, 1980).

Key:
[1] = system: Mus musculus; assay: Percent increase in life span of mice bearing L1210 ascites cells compared to control (in vivo); format: functional
Method in brief: (§1)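 BDF1 female mice (18-20 g), groups of six, implanted ip with 10^5 L1210 ascites cells. On day 1 (24 h later), a single ip injection of test agent at 200 mg/kg, alone or with cyclophosphamide at 100 mg/kg, as a solution or suspension in 5% Tween 80 in normal saline, pH 4. Acetals were heated at 80 °C for 2 h just before injection. Vehicle-only controls were run. Deaths were recorded daily. %ILS = (mean treated life span − mean control)/mean control × 100, with survivors capped at 30 days. Survival was scored as the percent of each group alive 50 days after day 1.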

[2] = system: Mus musculus; assay: Percent animals surviving 50 days from day 1 (in vivo); format: functional; method in brief: as §1

CCOC(CCP(=O)(OCC)OCC)OCC
ILC [1]: 204% | Cures [2]: 83%

CCOP(=O)(CC=O)OCC
ILC [1]: 180% | Cures [2]: 67%

CCOP(=O)(CCC=O)c1ccccc1 (stereo not given)
ILC [1]: 175% | Cures [2]: 83%

CCOC(CCP(=O)(OCC)c1ccccc1)OCC (stereo not given)
ILC [1]: 166% | Cures [2]: 50%

Cc1ncc(CO)c(C=O)c1O [PYRIDOXAL]
ILC [1]: 164% | Cures [2]: 33%
